From PMC3494447 (British Journal of Cancer, 2012)
Like-named read-outs stand apart in the source and are kept apart here.

What was measured:
[1] = Plasma pharmacokinetics of chemotherapy in absence or presence of axitinib; format: in vivo, human; details: for Plasma pharmacokinetic parameters (Cmax, AUC, clearance, volume of distribution) in the absence or presence of axitinib: comparison in words; for clearance: CL; for Vd: Vz; for half-life: t½
[2] = test system: patients with advanced solid tumours; format: in vivo, human; details: for Dose-limiting toxicities: first cycle; for MTD of axitinib: continuously
[3] = test system: patients with advanced solid tumours; test: Safety: treatment-related adverse events; format: in vivo, human
Outline: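 Adverse events were monitored throughout in every patient given ≥1 dose and graded by CTCAE version 3.0. Physical examinations were done at baseline, on days 1, 8 and 15 of each cycle and 28 days after the last dose.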

[4] = test system: patients with advanced solid tumours; test: Haematologic laboratory abnormalities; format: in vivo, human; details: All grades; Total column = both chemotherapy cohorts
advanced solid tumours = test: Best tumour response by RECIST 1.0; format: in vivo, human
[5] = format: in vivo; details: human, plasma, oral; for AUC(0-t): AUC0-24, Mean (%CV); for Cmax / Vd/F / half-life: Mean (%CV); for Vd/F: Vz/F; for half-life: t½
human liver microsomes = details: in vitro, ref unpublished data; cited from earlier work
[6] = test system: patients with advanced NSCLC; details: phase II, single-agent axitinib, ref Schiller et al, 2009; cited from earlier work
[7] = human, plasma, intravenous, Mean (%CV), paclitaxel (+carboplatin) + axitinib, cycle 1 day 1, n=12
[8] = human, plasma, intravenous, Mean (%CV), paclitaxel (+carboplatin) without axitinib, cycle 2 day 1, n=12
[9] = human, plasma, intravenous, Mean (%CV), gemcitabine (+cisplatin) + axitinib, cycle 1 day 1, n=17
[10] = human, plasma, intravenous, Mean (%CV), gemcitabine (+cisplatin) without axitinib, cycle 2, n=17
[11] = All grades, Total column = both chemotherapy cohorts
[12] = grade >=3, across both treatment arms
[13] = 5 mg b.i.d., axitinib 5 mg b.i.d. + gemcitabine/cisplatin, cycle 1 day 1
[14] = 5 mg b.i.d., axitinib + paclitaxel/carboplatin, cycle 1 day 1, dose-normalised to 5 mg b.i.d.
[15] = 5 mg b.i.d., axitinib alone, steady state, cohorts 1–3 pooled, dose-normalised to 5 mg b.i.d.
[16] = 5 mg, axitinib alone 5 mg b.i.d., steady state, gemcitabine/cisplatin cohort
[17] = carboplatin (+paclitaxel) + axitinib, cycle 1 day 1, PUF, n=12
[18] = carboplatin (+paclitaxel) without axitinib, cycle 2 day 1, PUF, n=12

SMILES: CC(=O)O[C@H]1C(=O)[C@@]2(C)[C@H]([C@H](OC(=O)c3ccccc3)[C@]3(O)C[C@H](OC(=O)[C@H](O)[C@@H](NC(=O)c4ccccc4)c4ccccc4)C(C)=C1C3(C)C)[C@]1(OC(C)=O)CO[C@@H]1C[C@@H]2O [Paclitaxel, paclitaxel]
- Plasma pharmacokinetic parameters (Cmax, AUC, clearance, volume of distribution) in the absence or presence of axitinib [1]: similar
- clearance [1, 7]: 303 mL/min
- clearance [1, 8]: 360 mL/min
- Cmax ([1]; human, plasma, intravenous, Cmax, Mean (%CV), paclitaxel (+carboplatin) + axitinib, cycle 1 day 1, plasma, n=12): 7180 ng/mL
- Vd [1, 7]: 229 L
- Vd [1, 8]: 285 L
- half-life [1, 7]: 8.64 h
- half-life [1, 8]: 8.36 h

SMILES: O=c1ccn([C@@H]2O[C@H](CO)[C@@H](O)C2(F)F)c(=O)[nH]1 [dFdU, 2′,2′-difluorodeoxyuridine]
- Plasma pharmacokinetic parameters (Cmax, AUC, clearance, volume of distribution) in the absence or presence of axitinib [1]: similar

SMILES: Nc1ccn([C@@H]2O[C@H](CO)[C@@H](O)C2(F)F)c(=O)n1 [Gemcitabine, 2′,2′-difluorodeoxycytidine]
- Plasma pharmacokinetic parameters (Cmax, AUC, clearance, volume of distribution) in the absence or presence of axitinib [1]: similar
- AUC(0-inf) ([1]; human, plasma, intravenous): 11700 ng·h/mL
- clearance [1, 9]: 3620 mL/min
- clearance [1, 10]: 3730 mL/min
- Vd [1, 9]: 95.5 L
- Vd [1, 10]: 91.5 L

SMILES: CNC(=O)c1ccccc1Sc1ccc2c(/C=C/c3ccccn3)n[nH]c2c1 [Axitinib, axitinib]
- Dose-limiting toxicities ([2]; axitinib 5 mg b.i.d. with gemcitabine/cisplatin): fatigue
- Dose-limiting toxicities ([2]; cohort 1, axitinib lead-in 1 mg b.i.d., with paclitaxel/carboplatin): None
- Dose-limiting toxicities ([2]; cohort 2, axitinib lead-in 3 mg b.i.d., with paclitaxel/carboplatin): None
- Dose-limiting toxicities ([2]; cohort 3, axitinib 5 mg b.i.d., with paclitaxel/carboplatin): Febrile neutropenia (n=1)
- Dose-limiting toxicities ([2]; cohort 3, axitinib 5 mg b.i.d., with paclitaxel/carboplatin, listed as axitinib): febrile neutropenia
- MTD of axitinib ([2]; with cisplatin 80 mg m^-2 (day 1) and gemcitabine 1250 mg m^-2 (days 1 and 8)): 5 mg b.i.d.
- MTD of axitinib ([2]; with paclitaxel 200 mg m^-2 and carboplatin AUC 6 mg min ml^-1): 5 mg b.i.d.
- Grade >=3 haemoptysis ([3]; 12 patients with squamous cell NSCLC): No grade⩾3 haemoptysis occurred
- Decreased appetite, treatment-related AE [3, 11]: 7 (14.3) n (%)
- Diarrhoea, treatment-related AE [3, 11]: 17 (34.7) n (%)
- Dizziness, treatment-related AE [3, 11]: 5 (10.2) n (%)
- Dysgeusia, treatment-related AE [3, 11]: 6 (12.2) n (%)
- Dysphonia, treatment-related AE [3, 11]: 7 (14.3) n (%)
- Epistaxis, treatment-related AE [3, 11]: 8 (16.3) n (%)
- Fatigue, treatment-related AE [3, 11]: 14 (28.6) n (%)
- Hand–foot syndrome, treatment-related AE [3, 11]: 9 (18.4) n (%)
- Headache, treatment-related AE [3, 11]: 7 (14.3) n (%)
- Hypertension, treatment-related AE [3, 11]: 18 (36.7) n (%)
- Nausea, treatment-related AE [3, 11]: 8 (16.3) n (%)
- Proteinuria, treatment-related AE [3, 11]: 10 (20.4) n (%)
- Rash, treatment-related AE [3, 11]: 7 (14.3) n (%)
- Anaemia reported as treatment-related AE ([3]; Grade 3/4, all patients): 2.0%
- Leukopenia reported as treatment-related AE ([3]; Grade 3/4, all patients): 2.0%
- Treatment-related diarrhoea ([3]; all grades, all 49 patients): 34.7%
- Treatment-related fatigue ([3]; all grades, all 49 patients): 28.6%
- Treatment-related hypertension ([3]; all grades, all 49 patients): 36.7%
- Grade 5 treatment-related AEs ([3]; all patients): No cases
- Grade >=3 haemoptysis ([3]; all patients): No cases
- Patients with axitinib dose reduced ([3]; gemcitabine/cisplatin cohort): 28.6%
- Patients with axitinib dosing interrupted ([3]; gemcitabine/cisplatin cohort): 66.7%
- Treatment-related fatigue [3, 12]: 10.2%
- Treatment-related hypertension [3, 12]: 10.2%
- Patients with axitinib dose reduced ([3]; paclitaxel/carboplatin cohorts): 35.7%
- Patients with axitinib dosing interrupted ([3]; paclitaxel/carboplatin cohorts): 35.7%
- Anaemia, haematologic laboratory abnormality [4]: 48 (100) n (%)
- Leukopenia, haematologic laboratory abnormality [4]: 46 (95.8) n (%)
- Lymphopenia, haematologic laboratory abnormality [4]: 40 (83.3) n (%)
- Neutropenia, haematologic laboratory abnormality [4]: 46 (95.8) n (%)
- Thrombocytopenia, haematologic laboratory abnormality [4]: 43 (89.6) n (%)
- Objective responses, number of patients (advanced solid tumours; other tumour types): 5 n
- Objective responses, number of patients (advanced solid tumours; patients with NSCLC): 5 n
- Objective responses, number of patients (advanced solid tumours; patients with melanoma): 2 n
- Objective responses, number of patients (advanced solid tumours; patients with ovarian cancer): 3 n
- AUC(0-t) [5, 13]: 444 ng·h/mL
- AUC(0-t) [5, 14]: 535 ng·h/mL
- AUC(0-t) [5, 15]: 404 ng·h/mL
- Cmax ([5]; 5 mg b.i.d., axitinib 5 mg b.i.d. + gemcitabine/cisplatin, cycle 1 day 1, n=20): 41.7 ng/mL
- Cmax ([5]; 5 mg b.i.d., axitinib + paclitaxel/carboplatin, cycle 1 day 1, cohorts 1–3 pooled, dose-normalised to 5 mg b.i.d., n=12): 46 ng/mL
- Cmax ([5]; 5 mg b.i.d., axitinib alone, steady state, cycle 1 day –1, cohorts 1–3 pooled, dose-normalised to 5 mg b.i.d., n=12): 39 ng/mL
- Vd/F [5, 13]: 168 L
- Vd/F [5, 14]: 133 L
- Vd/F [5, 15]: 108 L
- half-life [5, 13]: 2.66 h
- AUC(0-t) [5, 16]: 416 ng·h/mL
- Cmax ([5]; 5 mg, axitinib alone 5 mg b.i.d., steady state, gemcitabine/cisplatin cohort, n=20): 41 ng/mL
- Vd/F [5, 16]: 157 L
- half-life [5, 16]: 2.68 h
- half-life ([5]; axitinib + paclitaxel/carboplatin, cycle 1 day 1): 2.7 h
- Enzymes mediating axitinib metabolism (human liver microsomes): primarily mediated by CYP3A4 and to a lesser extent by CYP1A2, CYP2C19 and UDP-glucuronosyltransferase 1A1
- median OS [6]: 14.8 months

SMILES: N.N.O=C([O-])C1(C(=O)[O-])CCC1.[Pt+2] [Carboplatin, carboplatin]
- CL, Mean (%CV) [1, 17]: 13.7 (31) l h^−1
- Vz, Mean (%CV) [1, 17]: 44.8 (15) l
- t½, Mean (%CV) [1, 17]: 2.44 (29) h
- CL, Mean (%CV) [1, 18]: 12.6 (32) l h^−1
- Vz, Mean (%CV) [1, 18]: 45.2 (18) l
- t½, Mean (%CV) [1, 18]: 2.62 (21) h
- Plasma pharmacokinetic parameters (Cmax, AUC, clearance, volume of distribution) in the absence or presence of axitinib [1]: similar
